Assay outcomes deposited in PubChem BioAssay by Broad Institute.
FGF22 binding – FGF22 (human) thermal shift binding; Q9HCT0; activity (Tm shift, normalised), % at 9.99 µM; recombinant FGF22 thermal shift, SYPRO orange fluorescence; percent of sucrose octasulfate shift, DMSO zero; AID 651658; actives 1.5% (n = 340,000);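 active means mean Tm shift, scaled 0 neutral to 100 positive control, at about 1.3% or above, every replicate too, limit read from the data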
Target sequence (Q9HCT0 whole entry, looked up): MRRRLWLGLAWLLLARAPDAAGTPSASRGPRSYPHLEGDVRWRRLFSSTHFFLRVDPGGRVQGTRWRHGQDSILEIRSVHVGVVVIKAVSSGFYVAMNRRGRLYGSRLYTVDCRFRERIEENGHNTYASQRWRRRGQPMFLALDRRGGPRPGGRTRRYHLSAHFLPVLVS
ERAP1 inh – ERAP1 (human) enzyme inhibition; recombinant ERAP1, Leu-AMC fluorescence, 60 min; Q9NZ08; AID 652197; actives 0.15% (n = 340,000); inhibition, % at 10.7 µM;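 active means mean replicate inhibition of at least 30%, or all replicates individually reaching that 30% level; inactive means mean below 30% and not every replicate reaching it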;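 further: 0% = neutral control wells and 100% = L-leucinethiol positive control wells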
SIRT5 block – sirtuin-5 (human) deacylase inhibition. Q9NXA8. Purified SirT5, succinyl-peptide AMC, trypsin-coupled fluorescence. inhibition, % at 15 µM. actives 1.1% (n = 330,000). AID 652115; in the data active means inhibition above about 15%
Target sequence (Q9NXA8 whole entry, looked up): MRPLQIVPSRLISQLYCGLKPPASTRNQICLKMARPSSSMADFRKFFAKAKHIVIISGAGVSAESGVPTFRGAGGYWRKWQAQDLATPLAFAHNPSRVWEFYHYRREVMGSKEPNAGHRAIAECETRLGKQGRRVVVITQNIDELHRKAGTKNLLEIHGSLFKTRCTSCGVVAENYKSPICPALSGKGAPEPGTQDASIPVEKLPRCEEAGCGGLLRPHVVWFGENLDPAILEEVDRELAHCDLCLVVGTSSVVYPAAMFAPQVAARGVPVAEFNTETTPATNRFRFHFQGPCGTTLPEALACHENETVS
PGC1a acetyl inh – lowers PGC1a acetylation signal in U2OS cells; AlphaScreen anti-acetyl-lysine; with virally co-expressed GCN5 acetyltransferase; inhibition, % at 15.6 µM; actives 0.17% (n = 350,000); AID 651687;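 active means every replicate shows inhibition of at least 40%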;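 further: 0% = neutral control wells and 100% = positive control wells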
FN deposition inh – fibronectin deposition inhibition. actives 0.086% (n = 350,000). AH1F fibroblasts, Alexa488-fibronectin deposition fluorescence, overnight. inhibition, % at 12.6 µM;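 active means mean inhibition across replicates of 30% or more, regardless of how many single replicates reach that level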;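 further: positive control wells lacked labelled fibronectin entirely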
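Material: AH1F fibroblast monolayer depositing Alexa488-labelled fibronectin into matrix | Input: 10000 AH1F cells/well | Medium: DMEM plus 2% serum, read in PBS | Reagent: Alexa488-fibronectin, 24 nM final in well | Compound dosing: One dose per compound, pinned | Schedule: 1 h adhesion, overnight exposure | Measured by: Fluorescence at 485 nm excitation, 525 nm emission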
An asterisk follows results filed as active; / = no result shown; ! = not confirmed by another sample. An excerpt weighted towards active compounds, which were near 2.2% of everything screened.

SMILES	FGF22 binding	ERAP1 inh	SIRT5 block	PGC1a acetyl inh	FN deposition inh
COc1ccc(S(=O)(=O)Nc2ccc3c(c2)C(=O)N([C@@H](C)CO)C[C@@H](C)[C@H](CN(C)S(=O)(=O)c2ccc(F)cc2)OCCCC[C@H](C)O3)cc1	0	0	8	-21	1
COc1ccc(CC(=O)Nc2ccccc2Oc2ccccc2)cc1	43*	1	/	/	/
O=C(C[C@H]1CC[C@@H]2[C@H](COC[C@H](O)CN2Cc2cccc(F)c2)O1)NCc1cccc(F)c1	0	-1	20*!	-2	-14
CN1CCN(C(=O)C2=C[C@H](C3CCCCC3)C[C@H](OCc3ccc(CO)cc3)O2)CC1	0	4	30*!	-14	-16
CN(C)CC(=O)N[C@@H]1CC[C@@H](CCNC(=O)Nc2ccc(C(F)(F)F)cc2)O[C@@H]1CO	0	1	17*	9	/
Cc1ccc(S(=O)(=O)N[C@H]2CC[C@@H](CCNC(=O)C3CCOCC3)O[C@H]2CO)cc1	1	6	-1	-4	6
CCN(CC)CCCN1C(=O)CSC1c1ccc([N+](=O)[O-])cc1 (stereo not given)	43*	0	0	/	3
O=C(C[C@H]1C[C@H]2c3cc(NC(=O)CC4CC4)ccc3O[C@H]2[C@@H](CO)O1)NCc1ccncc1	0	-4	2	-2	/
COc1ccc2c3c(n(C)c2c1)[C@H](CO)N(C(=O)Nc1ccc(F)cc1)CC31CCN(C(=O)c2ccccc2F)CC1	0	3	-1	4	/
COC(=O)C1=C(C)N(Cc2ccccc2C(F)(F)F)C(=NCc2ccc3c(c2)OCO3)NC1c1ccccc1 (stereo not given)	0	0	17*	/	1
CCOC(=O)C1(Cc2ccccc2)CCN(Cc2cccc(OC)c2O)CC1	0	0	-4	-84	/
CCN(CC)C(=O)C1=C(C)N(Cc2ccccc2)C(=O)C(CC(=O)NCc2cccs2)C1 (stereo not given)	44*	0	/	10	-2
CCOC(=O)c1cc(C(C)C)sc1NC(=O)COC(=O)CCS(=O)(=O)c1ccccc1	0	-1	34*	-11	18
c1ccc(-c2cc3c(N4CCN(c5ccccc5)CC4)ncnc3s2)cc1	0	14	-6	6	8
CO[C@H]1CN(C)C(=O)c2ccc(NS(C)(=O)=O)cc2OC[C@H](C)N(C(=O)c2ccc3c(c2)OCO3)C[C@H]1C	/	/	/	8	-1
O=C(CSc1nc2ccccc2c(=O)n1-c1ccc(F)cc1F)NC1CC1	43*	0	/	-22	-2
C[C@@H]1CN([C@@H](C)CO)C(=O)Cc2cc(NC(=O)C3CCCCC3)ccc2O[C@H]1CN(C)Cc1ccc(-c2ccccc2)cc1	0	5	-3	1	/
CCN(CC1COc2ccccc2O1)C(=S)Nc1ccc(F)cc1 (stereo not given)	44*	0	0	/	-9
CC(=O)NCc1ccc(C(=O)CN2C(=O)NC3(CCCCC3C)C2=O)s1 (stereo not given)	0	-2	15*	/	4
CCCC(=O)Nc1ccc2c(c1)C(=O)N(C)[C@H]1CC[C@H](CC(=O)Nc3cn(C)nc3C)O[C@H]1CO2	0	1	-3	0	-16
O=C1CCCc2ccccc2N1Cc1ccccc1Cl	/	/	/	-8	/
OCCC1CN(Cc2nc3c(s2)CCCC3)CCN1Cc1ccccc1 (stereo not given)	0	1	-3	-3	1
Cc1ccc(NC(=O)C(C)OC(=O)/C=C/c2ccccc2)cc1 (stereo not given)	0	1	-1	-2	7
O=C(C[C@H]1CC[C@@H](NS(=O)(=O)c2ccccc2)[C@@H](CO)O1)N1CCC(Cc2ccccc2)CC1	0	3	-8	0	-12
O=C(Oc1ccccc1)c1cccc(N2C(=O)CCC2=O)c1	/	/	/	1	/
SMILES	FGF22 binding	ERAP1 inh	SIRT5 block	PGC1a acetyl inh	FN deposition inh
Cc1cc(C)c([C@@H]2C[C@H]3CN(C4CCCC4)C(=O)[C@]34CCCN24)c(-n2cccn2)c1	0	-6	-5	1	38*
CCOC(=O)C1(Cc2ccccc2)CCN(Cc2csc(C(C)=O)c2)CC1	44*	-3	-6	-5	/
C[C@@H]1CN([C@@H](C)CO)C(=O)c2cc(C#CC3CCCCC3)cnc2O[C@H]1CN(C)S(=O)(=O)c1ccc(F)cc1	0	1	-2	7	-7
CC(C)NC(=O)Nc1ccc2c(c1)C(=O)N([C@H](C)CO)C[C@H](C)[C@H](CN(C)S(=O)(=O)c1ccc(Cl)cc1)O2	0	0	-2	1	/
CC(C)NC(=O)N1CCCCN2[C@H](C1)[C@@H](c1ccc(C#CC3CC3)cc1)[C@@H]2CO	0	17	22*	-8	/
CC1=CN2C(=N)/C(=C/c3ccc([N+](=O)[O-])o3)C(=O)N=C2S1	0	4	21*	/	-1
O=C(C[C@H]1CC[C@@H]2[C@H](COC[C@@H](O)CN2Cc2ccncc2)O1)NCC1CC1	0	-2	1	5	-6
O=S(=O)(c1ccc(F)cc1)N1CCCCN2[C@@H](CO)[C@H](c3ccc(-c4ccccc4F)cc3)[C@@H]2C1	0	0	22*	-15	/
COC(=O)c1ccc(NC(=O)C2CCCN(S(C)(=O)=O)C2)cc1 (stereo not given)	43*	5	0	-2	-6
C[C@@H]1CN([C@H](C)CO)C(=O)Cc2cc(NS(=O)(=O)c3cccs3)ccc2O[C@@H]1CN(C)S(C)(=O)=O	0	-1	12	11	/
CN(NC(=O)c1ccco1)c1nc2ccccc2nc1C(F)(F)F	43*	1	-1	-4	1
O=C(Nc1ccccc1)[C@H]1[C@H](CO)[C@H]2Cn3c(cccc3=O)[C@H]2N1C(=O)C1CCCC1	0	-3	-4	/	/
O=C(CC1CCCCC1)NCCOc1ccccc1	/	/	/	/	0
Cc1noc(C)c1S(=O)(=O)Nc1ccc2c(c1)C(=O)N([C@H](C)CO)C[C@@H](C)[C@@H](CN(C)Cc1ccc(C(F)(F)F)cc1)OCCCC[C@@H](C)O2	0	0	24*	-5	/
CCS(=O)(=O)C1=NN2C(=N)/C(=C\c3ccc(OCCOc4cccc(OC)c4)c(OC)c3)C(=O)N=C2S1	/	-1	18*	-24	-13
O=C(N[C@@H]1CC[C@H](CCNS(=O)(=O)c2ccccc2)O[C@H]1CO)c1cnccn1	0	-1	28*	3	/
Nc1cccc(-c2csc(-n3ncc(C(=O)O)c3C(F)(F)F)n2)c1	0	2	29*	-1	-3
Cc1ccc(CSCC(=O)Nc2ccccc2F)cc1	43*	2	-4	9	-1
CC(=O)N(CCCCl)C(C#N)c1ccccc1 (stereo not given)	44*	0	-1	/	2
COc1cccc(S(=O)(=O)Nc2ccc3c(c2)[C@@H]2C[C@H](CC(=O)NCCc4ccccc4)O[C@@H](CO)[C@@H]2O3)c1	0	3	1	6	/
O=C(COc1ccc(S(=O)(=O)NC2CCCCC2)cc1)NC1CCCC1	43*	-1	-2	2	-6
CN1C[C@@H]2C[C@@H](c3cccn3-c3nccs3)N3CCC[C@@]23C1=O	43*	3	-5	/	1
